pIC50, pKi: −log10 of the molar value.

As a reminder, the pIC50 is the IC50 on a negative log10 scale, so that one unit is a factor of ten. As a reminder, the half-life is the time needed for the level to fall by half in the phase considered. A low value points to rapid decline. A word on the bioavailability: it is the share of a dose that reaches the circulation, judged against a reference dose that is usually intravenous. A low value points to poor availability. For orientation: pKi means the negative decadic logarithm of the Ki, by convention in mol/L.

Chain of Cytochrome P450 3A4 (P08684 whole entry): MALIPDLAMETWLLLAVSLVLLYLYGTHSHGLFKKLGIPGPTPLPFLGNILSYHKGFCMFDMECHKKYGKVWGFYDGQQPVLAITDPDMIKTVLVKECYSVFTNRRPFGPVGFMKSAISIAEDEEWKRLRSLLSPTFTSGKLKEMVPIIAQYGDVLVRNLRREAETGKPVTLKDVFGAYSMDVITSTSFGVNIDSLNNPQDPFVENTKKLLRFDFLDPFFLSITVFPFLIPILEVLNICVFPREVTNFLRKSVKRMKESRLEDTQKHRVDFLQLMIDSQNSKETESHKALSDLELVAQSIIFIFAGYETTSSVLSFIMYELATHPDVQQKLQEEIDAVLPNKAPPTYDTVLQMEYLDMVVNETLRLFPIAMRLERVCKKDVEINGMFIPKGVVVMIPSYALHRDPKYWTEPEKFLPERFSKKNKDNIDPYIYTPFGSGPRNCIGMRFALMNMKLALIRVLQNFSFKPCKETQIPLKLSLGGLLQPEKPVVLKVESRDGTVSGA

The first series has as its target Cytochrome P450 3A4 (Homo sapiens, UniProt P08684). Briefly: Inhibition of CYP3A4. Type of series: ADME.
Settings: not given
`COc1cccc(NC(=O)Nc2cccn(Cc3c(F)cccc3Cl)c2=O)c1` had a pIC50 of less than 4.60.

The target in a further series is Cytochrome P450 2D6 (Homo sapiens, UniProt P10635). Nature of the series: Inhibition of CYP2D6.
Chain of Cytochrome P450 2D6 (P10635 whole entry): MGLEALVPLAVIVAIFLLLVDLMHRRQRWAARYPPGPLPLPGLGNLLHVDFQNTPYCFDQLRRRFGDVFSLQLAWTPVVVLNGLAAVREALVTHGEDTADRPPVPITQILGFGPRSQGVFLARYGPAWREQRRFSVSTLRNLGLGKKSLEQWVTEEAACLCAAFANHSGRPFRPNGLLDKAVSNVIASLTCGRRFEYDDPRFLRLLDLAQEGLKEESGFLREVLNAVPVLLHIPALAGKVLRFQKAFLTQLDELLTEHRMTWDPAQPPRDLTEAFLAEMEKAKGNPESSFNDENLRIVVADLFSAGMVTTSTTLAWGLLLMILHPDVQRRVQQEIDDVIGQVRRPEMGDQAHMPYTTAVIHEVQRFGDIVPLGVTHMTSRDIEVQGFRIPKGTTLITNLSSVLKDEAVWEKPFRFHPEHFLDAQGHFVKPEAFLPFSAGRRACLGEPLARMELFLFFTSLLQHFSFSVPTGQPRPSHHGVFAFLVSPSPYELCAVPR
Settings: not given
Type of series: ADME.
Molecule `COc1cccc(NC(=O)Nc2cccn(Cc3c(F)cccc3Cl)c2=O)c1` had a pIC50 of less than 4.60.

A further series deals with Cytochrome P450 2C9 (Homo sapiens, UniProt P11712). Briefly: Inhibition of CYP2C9. The class given is ADME.
Chain of Cytochrome P450 2C9 (P11712 whole entry): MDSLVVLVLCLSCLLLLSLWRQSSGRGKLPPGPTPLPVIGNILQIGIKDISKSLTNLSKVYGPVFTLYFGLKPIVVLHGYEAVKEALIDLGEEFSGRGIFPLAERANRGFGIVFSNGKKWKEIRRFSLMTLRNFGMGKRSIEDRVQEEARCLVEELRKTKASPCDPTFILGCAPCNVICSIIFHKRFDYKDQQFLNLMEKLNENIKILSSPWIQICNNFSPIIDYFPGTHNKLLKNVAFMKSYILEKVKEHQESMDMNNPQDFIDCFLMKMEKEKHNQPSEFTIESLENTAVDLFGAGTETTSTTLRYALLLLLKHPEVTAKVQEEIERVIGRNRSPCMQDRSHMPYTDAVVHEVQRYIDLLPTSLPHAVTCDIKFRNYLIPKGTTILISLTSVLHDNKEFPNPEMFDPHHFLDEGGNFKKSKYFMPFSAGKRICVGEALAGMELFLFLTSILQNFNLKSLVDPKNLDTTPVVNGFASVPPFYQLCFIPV
Settings: not given
On to `COc1cccc(NC(=O)Nc2cccn(Cc3c(F)cccc3Cl)c2=O)c1`, for which the pIC50 was 5.43.

Tested on in another series: not listed separately
Briefly: Half life in rat blood at 1.2 mg/kg, iv and 2 mg/kg, po.
Settings: not given
Type of series: ADME, organism-based. In a few lines:
(§1)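 Rats dosed at 1.2 mg/kg iv and 2.0 mg/kg po. Blood clearance, half-life, steady-state volume of distribution and oral bioavailability derived from the iv and po arms.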
In turn, `COc1cccc(NC(=O)Nc2cccn(Cc3ccccc3Cl)c2=O)c1` had a half-life of 1.3 h.

In another series the target is Cytochrome P450 2C19 (Homo sapiens, UniProt P33261). Briefly: Inhibition of CYP2C19. Type of series: ADME.
Chain of Cytochrome P450 2C19 (P33261 whole entry): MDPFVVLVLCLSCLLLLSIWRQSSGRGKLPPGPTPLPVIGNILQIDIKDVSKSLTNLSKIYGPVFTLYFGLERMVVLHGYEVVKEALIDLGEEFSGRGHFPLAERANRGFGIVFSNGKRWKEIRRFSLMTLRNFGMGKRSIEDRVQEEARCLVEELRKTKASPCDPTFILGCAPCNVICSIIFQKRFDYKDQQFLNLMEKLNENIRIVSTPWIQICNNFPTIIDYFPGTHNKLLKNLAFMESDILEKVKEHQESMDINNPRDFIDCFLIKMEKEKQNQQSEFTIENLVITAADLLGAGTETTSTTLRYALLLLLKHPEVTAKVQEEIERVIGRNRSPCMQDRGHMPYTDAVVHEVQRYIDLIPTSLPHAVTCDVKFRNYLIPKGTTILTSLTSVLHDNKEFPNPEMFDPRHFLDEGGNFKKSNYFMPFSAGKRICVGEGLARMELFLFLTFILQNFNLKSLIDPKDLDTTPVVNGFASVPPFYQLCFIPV
Settings: not given
With `COc1cccc(NC(=O)Nc2cccn(Cc3c(F)cccc3Cl)c2=O)c1`, the pIC50 was 5.35.

Tested on in the next series: not listed separately
Nature of the series: Clearance in rat blood at 1.2 mg/kg, iv and 2 mg/kg, po. The class given is ADME, organism-based.
Settings: not given
In a few lines:
as §1
Turning to `COc1cccc(NC(=O)Nc2cccn(Cc3ccccc3Cl)c2=O)c1`, the clearance came to 1.44 L/h/kg.

Tested on in a further series: not listed separately
Nature of the series: Oral bioavailability in rat blood at 1.2 mg/kg, iv and 2 mg/kg, po. Type of series: ADME, organism-based.
Settings: not given
In a few lines: as §1
`COc1cccc(NC(=O)Nc2cccn(Cc3ccccc3Cl)c2=O)c1` showed a bioavailability of 27%.

For a further series, the target named is T1, Prostaglandin E2 receptor EP3 subtype (Homo sapiens, UniProt P43115).
T1 sequence (P43115 whole entry): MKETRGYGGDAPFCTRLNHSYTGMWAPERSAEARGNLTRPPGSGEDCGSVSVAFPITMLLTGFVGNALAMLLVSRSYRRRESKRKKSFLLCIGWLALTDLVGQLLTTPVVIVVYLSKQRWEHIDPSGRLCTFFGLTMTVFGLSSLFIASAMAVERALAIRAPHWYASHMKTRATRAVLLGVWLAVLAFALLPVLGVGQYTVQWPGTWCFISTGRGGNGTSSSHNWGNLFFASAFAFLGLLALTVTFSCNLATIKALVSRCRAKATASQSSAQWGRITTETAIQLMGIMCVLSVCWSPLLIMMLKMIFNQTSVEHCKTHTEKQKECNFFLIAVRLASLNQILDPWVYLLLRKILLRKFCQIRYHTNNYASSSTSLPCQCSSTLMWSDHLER
Nature of the series: Antagonist activity at human EP3 receptor expressed in human U2OS cells assessed as inhibition of PGE2-induced intracellular calcium mobilization by FLIPR assay. Type of series: functional, cell-based.
Settings: not given
In general terms: A change in cytosolic calcium serves as a functional read-out for many receptors and channels.
Take `COc1ccc(NC(=O)Nc2cccn(Cc3ccccc3Cl)c2=O)cc1`: the pKi was less than 4.60. On to `Cc1cccc(NC(=O)Nc2cccn(Cc3ccccc3Cl)c2=O)c1`, for which the negative-log Ki (pKi) is 6.60. In the case of `CC(C)c1cccc(NC(=O)Nc2cccn(Cc3ccccc3Cl)c2=O)c1`, the pKi was 7.20. `O=C(Nc1cccc(Cc2ccccc2)c1)Nc1cccn(Cc2ccccc2Cl)c1=O`: the pKi was less than 4.60.

Consider `O=C(O)Cc1cccc(NC(=O)Nc2cccn(Cc3ccccc3Cl)c2=O)c1`, for which the pKi was less than 4.60.

`COC(=O)Cc1cccc(NC(=O)Nc2cccn(Cc3ccccc3Cl)c2=O)c1`: the pKi was less than 4.60. On the same count and under the same terms, in the case of `COc1cccc(NC(=O)Nc2cccn(Cc3ccccc3Cl)c2=O)c1` it was 6.80; in that of `COc1cccc(NC(=O)Nc2cccn(Cc3ccccc3)c2=O)c1`, 6.00; in that of `CC(=O)c1cccc(NC(=O)Nc2cccn(Cc3ccccc3Cl)c2=O)c1`, less than 4.60.

As to `O=C(Nc1ccc(Cl)cc1)Nc1cccn(Cc2ccccc2Cl)c1=O`, the pKi is less than 4.60.

On to `COc1cccc(NC(=O)Nc2cccn(Cc3ccccc3F)c2=O)c1`, for which the negative logarithm of the Ki (pKi) was 6.30. On the same count and under the same terms, in the case of `COc1cccc(NC(=O)Nc2cccn(Cc3ccccc3Br)c2=O)c1` it was 6.50; in that of `Cc1ccc(NC(=O)Nc2cccn(Cc3ccccc3Cl)c2=O)cc1`, 5.50. Same read-out and setting: in the case of `CCc1ccc(NC(=O)Nc2cccn(Cc3ccccc3Cl)c2=O)cc1` it was less than 4.60; in that of `COc1cccc(NC(=O)Nc2cccn(Cc3ccccc3C)c2=O)c1`, 5.60. On the same count and under the same terms, in the case of `COc1cccc(NC(=O)Nc2cccn(Cc3cccc(F)c3)c2=O)c1` it was 6.00; in that of `O=C(Nc1ccc(C(F)(F)F)cc1)Nc1cccn(Cc2ccccc2Cl)c1=O`, less than 4.60; in that of `COc1cccc(NC(=O)Nc2cccn(Cc3cccc(Cl)c3)c2=O)c1`, 6.40. As for `COc1cccc(NC(=O)Nc2cccn(Cc3cccc(C)c3)c2=O)c1`, the pKi was 5.90. The same measure, in the same setting: in the case of `COc1cccc(N(C)C(=O)Nc2cccn(Cc3ccccc3Cl)c2=O)c1` it was less than 4.60; in that of `COc1cccc(C(=O)Nc2cccn(Cc3ccccc3Cl)c2=O)c1`, less than 4.60; in that of `COc1cccc(Cn2cccc(NC(=O)Nc3cccc(OC)c3)c2=O)c1`, 5.70. With `COc1cccc(NC(=O)Nc2cccn(Cc3ccc(F)cc3)c2=O)c1`, the pKi was 5.90. Still for that read-out and setting: in the case of `COc1cccc(CC(=O)Nc2cccn(Cc3ccccc3Cl)c2=O)c1` it was less than 4.60; in that of `CCc1cccc(NC(=O)Nc2c(C)ccn(Cc3ccccc3Cl)c2=O)c1`, less than 4.60.

As for `COc1cccc(NC(=O)Nc2cccn(Cc3ccc(Cl)cc3)c2=O)c1`, the negative logarithm of the Ki (pKi) is 6.00. For the molecule `COc1cccc(NC(=O)Nc2cccn(Cc3ccc(C)cc3)c2=O)c1`, the pKi was 5.50. On the same count and under the same terms, in the case of `COc1cccc(NC(=O)Nc2cc(C)cn(Cc3ccccc3Cl)c2=O)c1` it was 5.90.

On to `CCc1cccc(NC(=O)Nc2cc(C)cn(Cc3ccccc3Cl)c2=O)c1`, for which the pKi was 6.70. On the same count and under the same terms, in the case of `COc1ccc(Cn2cccc(NC(=O)Nc3cccc(OC)c3)c2=O)cc1` it was 6.10; in that of `COc1cccc(NC(=O)Nc2cccn(Cc3ccc(F)cc3Cl)c2=O)c1`, 6.40. Same read-out and setting: in the case of `CCc1cccc(NC(=O)Nc2cc(Cl)cn(Cc3ccccc3Cl)c2=O)c1` it was 6.30; in that of `COc1cccc(NC(=O)Nc2ccc(C)n(Cc3ccccc3Cl)c2=O)c1`, 5.90.

As to `COc1cccc(NC(=O)Nc2cccn(Cc3cc(F)ccc3Cl)c2=O)c1`, the pKi is 6.10. Regarding `O=C(Nc1ccccc1F)Nc1cccn(Cc2ccccc2Cl)c1=O`, the pKi was 6.80. The same measure, in the same setting: in the case of `CCc1cccc(NC(=O)Nc2ccc(C)n(Cc3ccccc3Cl)c2=O)c1` it was 6.90; in that of `CCc1cccc(NC(=O)Nc2cccn(Cc3cccc(C(F)(F)F)c3)c2=O)c1`, 6.70. As to `O=C(Nc1ccccc1Cl)Nc1cccn(Cc2ccccc2Cl)c1=O`, the pKi was 6.90. Still for that read-out and setting: in the case of `O=C(Nc1ccccc1I)Nc1cccn(Cc2ccccc2Cl)c1=O` it was 5.30; in that of `CCc1cccc(NC(=O)Nc2cccn(Cc3ccc(F)cc3Cl)c2=O)c1`, 6.90.

With `CCc1cccc(NC(=O)Nc2cccn(Cc3ccccc3F)c2=O)c1`, the pKi was 7.00. Same read-out and setting: in the case of `Cc1ccccc1NC(=O)Nc1cccn(Cc2ccccc2Cl)c1=O` it was 6.10; in that of `CCc1ccccc1NC(=O)Nc1cccn(Cc2ccccc2Cl)c1=O`, 5.40. On the same count and under the same terms, in the case of `COc1cccc(NC(=O)Nc2cccn(Cc3c(F)cccc3Cl)c2=O)c1` it was 7.60; in that of `CCc1cccc(NC(=O)Nc2cccn(Cc3c(F)cccc3Cl)c2=O)c1`, 8.20. As for `COc1ccccc1NC(=O)Nc1cccn(Cc2ccccc2Cl)c1=O`, the negative logarithm of the Ki (pKi) was 6.20. For the molecule `O=C(Nc1cccc(F)c1)Nc1cccn(Cc2ccccc2Cl)c1=O`, the pKi was 5.80. Turning to `O=C(Nc1cccc(Cl)c1)Nc1cccn(Cc2ccccc2Cl)c1=O`, the pKi is 6.00. The same measure, in the same setting: in the case of `O=C(Nc1cccc(Br)c1)Nc1cccn(Cc2ccccc2Cl)c1=O` it was 6.00; in that of `O=C(Nc1cccc(I)c1)Nc1cccn(Cc2ccccc2Cl)c1=O`, 6.40. With `N#Cc1cccc(NC(=O)Nc2cccn(Cc3ccccc3Cl)c2=O)c1`, the pKi was less than 4.60.

Tested on in a further series: not listed separately
Nature of the series: Volume of distribution at steady state in rat blood at 1.2 mg/kg, iv and 2 mg/kg, po. The class given is ADME, organism-based. To be noted: read-out: Vdss. In a few lines:
as §1
On to `COc1cccc(NC(=O)Nc2cccn(Cc3ccccc3Cl)c2=O)c1`, for which the Vd came out at 3.4 L/kg.

Tested on in a further series: not listed separately
Nature of the series: Permeability across artificial membrane. Type of series: ADME. To be noted: PAMPA; read-out: permeability. (In PAMPA a lipid-coated filter parts donor from acceptor wells.)
Regarding `COc1cccc(NC(=O)Nc2cccn(Cc3ccccc3Cl)c2=O)c1`, the Papp was determined as 550 nm/s.

On to `COc1cccc(NC(=O)Nc2cccn(Cc3c(F)cccc3Cl)c2=O)c1`, for which the Papp stood at 220 nm/s.

These data come from ChEMBL document CHEMBL1268956, “3-Urea-1-(phenylmethyl)-pyridones as novel, potent, and selective EP3 receptor antagonists” (Bioorg Med Chem Lett, 2010).
